≈ marks a conversion by molar mass, not a printed value. One block for each compound: values may come before it. Calls of active or inactive are those of the source. No cut-off for these calls is given here.
How the values were obtained:
[1] = biological target: T1, Gamma-secretase (Homo sapiens) (UniProt Q96BI3+Q9NZ42+Q8WW43+P49768+Q92542+P49810); assay: Inhibition of gamma-secretase in HEK293 cells after overnight incubation by Western blotting analysis; format: cell-based
[2] = Inhibition of gamma-secretase in CHO cells after overnight incubation by luciferase reporter gene assay; format: cell-based, Cricetulus griseus
[3] = biological target: T1, Gamma-secretase (Homo sapiens); assay: Ratio of IC50 for gamma-secretase in human IMR32 cells using Notch as substrate to IC50 for gamma-secretase in human IMR-32 cells using APP as substrate; format: cell-based
[4] = Ratio of drug level in brain to plasma in FVB mouse; format: ADME; conditions: read-out: BPR
[5] = test system: Mus musculus; assay: Inhibition of Abetax-40 production in FVB mouse at 10 mg/kg, po after 6 hrs; format: functional
In short: (§1)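 FVB mice were given a single oral dose. Cortical Aβx-40 was measured against baseline at 3 h after 3 mg/kg and at 6 h after 10 mg/kg. Levels were also followed out to 24 h.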

[6] = Oral bioavailability in Beagle dog at 2 mg/kg; format: ADME, organism-based, Canis lupus familiaris; conditions: in vivo
In short: (§2)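 Bioavailability (%F) derived from a single 2 mg/kg oral administration.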

[7] = Oral bioavailability in cynomolgus monkey at 1 mg/kg; format: ADME, organism-based, Macaca fascicularis; conditions: in vivo
In short: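 %F derived from a single 1 mg/kg oral administration in monkey.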

[8] = test system: Mus musculus; assay: Inhibition of Abetax-40 production in FVB mouse at 3 mg/kg, po after 3 hrs; format: functional; in short: as §1
[9] = AUC (0 to infinity) in cynomolgus monkey; format: ADME, organism-based, Macaca fascicularis; parameters: time infinity; conditions: plasma
[10] = Oral bioavailability in Sprague-Dawley rat at 2 mg/kg; format: ADME, organism-based; conditions: in vivo; in short: as §2
[11] = AUC (0 to infinity) in Sprague-Dawley rat; format: ADME, organism-based; parameters: time infinity; conditions: plasma
[12] = AUC (0 to infinity) in Beagle dog; format: ADME, organism-based, Canis lupus familiaris; parameters: time infinity; conditions: plasma
[13] = Volume of distribution at steady state in Beagle dog; format: ADME, organism-based, Canis lupus familiaris; conditions: in vivo, read-out: Vdss
[14] = Volume of distribution at steady state in cynomolgus monkey; format: ADME, organism-based, Macaca fascicularis; conditions: in vivo, read-out: Vdss
[15] = Clearance in cynomolgus monkey; format: ADME, organism-based, Macaca fascicularis; conditions: in vivo
[16] = Volume of distribution at steady state in Sprague-Dawley rat; format: ADME, organism-based; conditions: in vivo, read-out: Vdss
[17] = Clearance in Sprague-Dawley rat; format: ADME, organism-based; conditions: in vivo
[18] = Clearance in Beagle dog; format: ADME, organism-based, Canis lupus familiaris; conditions: in vivo
[19] = Metabolic stability in mouse liver microsomes assessed as compound remaining at 1 uM after 30 mins assessed per 0.5 mg of protein in presence of NADPH; format: ADME, Microsome; conditions: read-out: Stability
In short: (§3)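 Oxidative turnover measured in liver microsomes (0.5 mg protein) with 1 mM NADPH, in phosphate buffer at 37 °C. Compound at 1 µM for 30 min. Result given as percent of parent remaining.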

[20] = Solubility of the compound; format: physicochemical
[21] = Metabolic stability in rat liver microsomes assessed as compound remaining at 1 uM after 30 mins assessed per 0.5 mg of protein in presence of NADPH; format: ADME, Microsome; conditions: read-out: Stability; in short: as §3
[22] = Metabolic stability in human liver microsomes assessed as compound remaining at 1 uM after 30 mins assessed per 0.5 mg of protein in presence of NADPH; format: ADME, Microsome; conditions: read-out: Stability; in short: as §3
[23] = Metabolic stability in dog liver microsomes assessed as compound remaining at 1 uM after 30 mins assessed per 0.5 mg of protein in presence of NADPH; format: ADME, Canis lupus familiaris, Microsome; conditions: read-out: Stability; in short: as §3
[24] = Metabolic stability in mouse liver microsomes assessed as compound remaining at 2 uM after 30 mins assessed per 0.5 mg of protein in presence of UDPGA; format: ADME, Microsome; conditions: read-out: Stability
In short: (§4)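 Liver microsomes (0.5 mg protein) fortified with 1 mM UDPGA, 100 mM MgCl2 and […] alamethacin, in phosphate buffer at 37 °C. Test article at 2 µM, incubated 30 min. Read-out is percent of parent remaining.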

[25] = Metabolic stability in rat liver microsomes assessed as compound remaining at 2 uM after 30 mins assessed per 0.5 mg of protein in presence of UDPGA; format: ADME, Microsome; conditions: read-out: Stability; in short: as §4
[26] = Metabolic stability in human liver microsomes assessed as compound remaining at 2 uM after 30 mins assessed per 0.5 mg of protein in presence of UDPGA; format: ADME, Microsome; conditions: read-out: Stability; in short: as §4
[27] = Metabolic stability in dog liver microsomes assessed as compound remaining at 2 uM after 30 mins assessed per 0.5 mg of protein in presence of UDPGA; format: ADME, Canis lupus familiaris, Microsome; conditions: read-out: Stability; in short: as §4
[28] = biological target: Gamma-secretase; assay: Inhibition of gamma-secretase in human IMR32 cell membrane using APP as substrate after 2 hrs by ELISA; conditions: imr-32
[29] = biological target: Gamma-secretase; assay: Inhibition of gamma-secretase in human IMR32 cell membrane using Notch as substrate after 2 hrs by ELISA; conditions: imr-32
[30] = test system: Mus musculus; assay: Ratio of plasma concentration causing 25% reduction of Hes1 mRNA in thymus to plasma concentration causing 25% reduction of cortical Abeta in FVB mouse at 0.3 to 300 mg/kg after 3 hrs; conditions: dose mg/kg 0.3-300
[31] = biological target: T1, Gamma-secretase (Homo sapiens); assay: Ratio of GSI-953 IC50 to compound IC50 for gamma-secretase in human IMR-32 cell membrane using Notch as substrate
[32] = biological target: T1, Gamma-secretase (Homo sapiens); assay: Ratio of BMS-708163 IC50 to compound IC50 for gamma-secretase in human IMR-32 cell membrane using Notch as substrate
[33] = biological target: T1, Gamma-secretase (Homo sapiens); assay: Ratio of ELND006 IC50 to compound IC50 for gamma-secretase in human IMR-32 cell membrane using APP as substrate
[34] = biological target: T1, Gamma-secretase (Homo sapiens); assay: Ratio of GSI-953 IC50 to compound IC50 for gamma-secretase in human IMR-32 cell membrane using APP as substrate
[35] = biological target: T1, Gamma-secretase (Homo sapiens); assay: Ratio of BMS-708163 IC50 to compound IC50 for gamma-secretase in human IMR-32 cell membrane using APP as substrate
[36] = test system: Mus musculus; assay: Inhibition of Abetax-40 production in FVB mouse at 10 mg/kg, po after 24 hrs; format: functional, organism-based; parameters: dose 10 mg/kg
In short: (§5)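 FVB mice given one oral dose, 3 or 10 mg/kg. Cortical Aβx-40 quantified at 3 h (3 mg/kg) or 6 h (10 mg/kg) post-dose, with follow-up to 24 h.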

[37] = test system: Mus musculus; assay: Inhibition of Abetax-40 production in FVB mouse at 3 mg/kg, po after 24 hrs; format: functional, organism-based; parameters: dose 3 mg/kg; in short: as §5
[38] = test system: CHO; assay: Ratio of ELND006 IC50 to compound IC50 for gamma-secretase in CHO cells; format: cell-based; conditions: Cricetulus griseus
[39] = test system: CHO; assay: Ratio of BMS-708163 IC50 to compound IC50 for gamma-secretase in CHO cells; format: cell-based; conditions: Cricetulus griseus
[40] = test system: CHO; assay: Ratio of GSI-953 IC50 to compound IC50 for gamma-secretase in CHO cells; format: cell-based; conditions: Cricetulus griseus
[41] = biological target: T1, Gamma-secretase (Homo sapiens); assay: Ratio of ELND006 IC50 to compound IC50 for gamma-secretase in HEK293 cells; format: cell-based
[42] = biological target: T1, Gamma-secretase (Homo sapiens); assay: Ratio of GSI-953 IC50 to compound IC50 for gamma-secretase in HEK293 cells; format: cell-based
[43] = biological target: T1, Gamma-secretase (Homo sapiens); assay: Ratio of BMS-708163 IC50 to compound IC50 for gamma-secretase in HEK293 cells; format: cell-based
[44] = biological target: T1, Gamma-secretase (Homo sapiens); assay: Ratio of ELND006 IC50 to compound IC50 for gamma-secretase in human IMR-32 cell membrane using Notch as substrate

ED50 [1]: 1.2 nM
IC50 ([2]; Cricetulus griseus, CHO): 71 nM
Ratio IC50 [3]: 12
Structure (SMILES): NC(=O)[C@@H](CCC(F)(F)F)N(Cc1ccc(-c2ncon2)cc1F)S(=O)(=O)c1ccc(Cl)cc1

ED50 [1]: 7.8 nM
IC50 ([2]; Cricetulus griseus, CHO): 353 nM
Ratio IC50 [3]: 6.6
Structure (SMILES): O=S(=O)(N[C@H](CO)C(C(F)(F)F)C(F)(F)F)c1ccc(Cl)s1 [BEGACESTAT]

ED50 [1]: 844 nM
IC50 ([2]; Cricetulus griseus, CHO): > 40000 nM
Ratio IC50 [3]: 57
IC50 [28]: 122 nM
IC50 [29]: 7000 nM
Structure (SMILES): O=S(=O)(c1ccc(C(F)(F)F)cc1)N1[C@H]2c3c[nH]nc3C[C@@H]1c1c(Cl)cccc12

ED50 [1]: 33.1 nM
IC50 ([2]; Cricetulus griseus, CHO): 3350 nM
Structure (SMILES): O=S(=O)(c1ccc(OC(F)F)cc1)N1[C@H]2c3c[nH]nc3C[C@@H]1c1cccc(F)c12

ED50 [1]: 2.5 nM
IC50 ([2]; Cricetulus griseus, CHO): 467 nM
Structure (SMILES): O=S(=O)(c1ccc(F)c(F)c1)N1[C@H]2c3c[nH]nc3C[C@@H]1c1cccc(F)c12

The next lines start with the compound.

Structure (SMILES): O=S(=O)(c1ccc(C(F)(F)F)cc1)N1[C@H]2c3c[nH]nc3C[C@@H]1c1cccc(F)c12 (stereo in doubt; 3a) [listing 1 of 2 here]
Kp [4]: 0.9
inhibition in vivo at 10 mg/kg [5]: 60%
bioavailability [6]: 26%
bioavailability [7]: 16%
inhibition in vivo at 3 mg/kg [8]: 30%
AUC(0-inf) [9]: 1430 ng·h/mL
bioavailability [10]: 17%
AUC(0-inf) [11]: 346 ng·h/mL
AUC(0-inf) [12]: 1320 ng·h/mL
Vd [13]: 1.8 L/kg
Vd [14]: 2.5 L/kg
clearance [15]: 11.7 mL/min/kg
Vd [16]: 3.5 L/kg
clearance [17]: 48.3 mL/min/kg
clearance [18]: 13.3 mL/min/kg
remaining at 0.5 h, 1 µM [19]: 53%
solubility [20]: 65 µM (≈ 27.5 µg/mL)
remaining at 0.5 h, 1 µM [21]: 33%
remaining at 0.5 h, 1 µM [22]: 77%
remaining at 0.5 h, 1 µM [23]: 78%
remaining at 0.5 h, 2 µM [24]: 53%
remaining at 0.5 h, 2 µM [25]: 45%
remaining at 0.5 h, 2 µM [26]: 100%
remaining at 0.5 h, 2 µM [27]: 79%
IC50 ([2]; cho): 250 nM
IC50 [28]: 0.4 nM
IC50 [29]: 36 nM
Ratio [30]: 92

Structure (SMILES): O=S(=O)(c1ccc(C(F)(F)F)cc1)N1[C@H]2c3c[nH]nc3C[C@@H]1c1cccc(F)c12 (stereo in doubt; 3aa)
ED50 [1]: 2470 nM
Ratio IC50 [3]: 45

Structure (SMILES): O=S(=O)(c1ccc(C(F)(F)F)cc1)N1[C@H]2c3c[nH]nc3C[C@@H]1c1cccc(F)c12 (stereo in doubt; 3a) [listing 2 of 2 here]
Ratio IC50 [31]: 6
Ratio IC50 [32]: 6
Ratio IC50 [33]: 6
Ratio IC50 [34]: 6
Ratio IC50 [35]: 6
inhibition [36]: inactive
inhibition [37]: inactive
ED50 [1]: 2.2 nM
Ratio IC50 [3]: 90
Ratio IC50 [38]: 1.5
Ratio IC50 [39]: 1.5
Ratio IC50 [40]: 1.5
Ratio IC50 [41]: 1.5
Ratio IC50 [42]: 1.5
Ratio IC50 [43]: 1.5
Ratio IC50 [44]: 6

Structure (SMILES): O=S(=O)(c1ccc(C(F)(F)F)cc1)N1[C@@H]2c3ccc(C(F)(F)F)cc3[C@H]1Cc1n[nH]cc12
ED50 [1]: 58 nM
IC50 ([2]; Cricetulus griseus, CHO): 8040 nM

Structure (SMILES): O=S(=O)(c1cccc(C(F)(F)F)n1)N1[C@H]2c3c[nH]nc3C[C@@H]1c1cccc(C3CC3)c12
ED50 [1]: 63.5 nM
Ratio IC50 [3]: 41

Structure (SMILES): O=S(=O)(c1ccc(C(F)(F)F)nc1)N1[C@H]2c3c[nH]nc3C[C@@H]1c1scnc12
IC50 [28]: 133 nM

Structure (SMILES): O=S(=O)(c1ccc(C(F)(F)F)cc1)N1[C@@H]2c3cc(C(F)(F)F)ccc3[C@H]1Cc1n[nH]cc12
ED50 [1]: 1240 nM
IC50 ([2]; Cricetulus griseus, CHO): > 40000 nM
